In data set [1] the target is recombinant rat Nln (Rattus norvegicus, UniProt P42676). Briefly: Nln activation, continuous quenched fluorescence substrate. The format is biochemical.
Data set [2] is described as follows: Brain protein binding, rapid equilibrium dialysis. The class given is in vitro ADME. The settings on record: mouse, mouse brain homogenate (dilution factor D = 5). A digest of the protocol: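 Mouse brain homogenate spiked to 500 ng/mL final (from a 10 µg/mL aqueous dilution of DMSO solution) was dialysed against DPBS across an 8 kDa cutoff membrane for 4 h at 37 °C with 250 rpm orbital shaking. Both chambers were sampled and quantified by LC–MS/MS. fu,d = receiver/donor, corrected to undiluted fu with D = 5. Done in triplicate.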

The format of data set [3] is in vitro ADME, mouse. The settings on record: CD-1 (source of the primary astrocytes), mouse.
The test system of data set [4] is co-culture of primary mouse astrocytes and immortalized mouse endothelial cells (bEnd3). The class given is in vitro ADME. The settings on record: ratio of Pe values.
For data set [5], the target named is human TOP (Homo sapiens, UniProt P52888). Briefly: Peptidase selectivity: thimet oligopeptidase, fluorogenic substrate. The class given is biochemical. The settings on record: eight-point concentration–response up to 300 μM; substrate 15 μM.
Chain of human TOP (P52888 whole entry): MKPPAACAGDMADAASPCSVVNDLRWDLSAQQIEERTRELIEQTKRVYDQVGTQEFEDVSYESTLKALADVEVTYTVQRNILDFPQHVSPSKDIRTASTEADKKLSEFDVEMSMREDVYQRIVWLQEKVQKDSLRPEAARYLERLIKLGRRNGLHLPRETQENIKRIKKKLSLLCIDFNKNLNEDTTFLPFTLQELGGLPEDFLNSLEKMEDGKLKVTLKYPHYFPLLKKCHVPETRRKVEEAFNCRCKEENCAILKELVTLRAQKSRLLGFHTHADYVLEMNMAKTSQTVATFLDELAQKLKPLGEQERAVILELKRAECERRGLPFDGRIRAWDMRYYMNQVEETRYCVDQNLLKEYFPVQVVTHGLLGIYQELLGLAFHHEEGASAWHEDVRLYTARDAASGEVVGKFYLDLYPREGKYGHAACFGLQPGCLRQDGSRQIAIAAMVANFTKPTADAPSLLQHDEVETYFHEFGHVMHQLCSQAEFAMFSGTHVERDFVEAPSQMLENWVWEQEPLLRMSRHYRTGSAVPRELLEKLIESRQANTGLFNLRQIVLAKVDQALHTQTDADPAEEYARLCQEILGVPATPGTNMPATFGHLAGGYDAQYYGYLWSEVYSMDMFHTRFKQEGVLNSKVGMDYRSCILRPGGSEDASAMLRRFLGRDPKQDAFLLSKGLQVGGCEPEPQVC
For data set [6], the target named is human NEP (Homo sapiens, UniProt P08473). Briefly: Peptidase selectivity: neprilysin, fluorogenic substrate. The format is biochemical. The settings on record: eight-point concentration–response up to 300 μM; substrate 10 μM.
Chain of human NEP (P08473 whole entry): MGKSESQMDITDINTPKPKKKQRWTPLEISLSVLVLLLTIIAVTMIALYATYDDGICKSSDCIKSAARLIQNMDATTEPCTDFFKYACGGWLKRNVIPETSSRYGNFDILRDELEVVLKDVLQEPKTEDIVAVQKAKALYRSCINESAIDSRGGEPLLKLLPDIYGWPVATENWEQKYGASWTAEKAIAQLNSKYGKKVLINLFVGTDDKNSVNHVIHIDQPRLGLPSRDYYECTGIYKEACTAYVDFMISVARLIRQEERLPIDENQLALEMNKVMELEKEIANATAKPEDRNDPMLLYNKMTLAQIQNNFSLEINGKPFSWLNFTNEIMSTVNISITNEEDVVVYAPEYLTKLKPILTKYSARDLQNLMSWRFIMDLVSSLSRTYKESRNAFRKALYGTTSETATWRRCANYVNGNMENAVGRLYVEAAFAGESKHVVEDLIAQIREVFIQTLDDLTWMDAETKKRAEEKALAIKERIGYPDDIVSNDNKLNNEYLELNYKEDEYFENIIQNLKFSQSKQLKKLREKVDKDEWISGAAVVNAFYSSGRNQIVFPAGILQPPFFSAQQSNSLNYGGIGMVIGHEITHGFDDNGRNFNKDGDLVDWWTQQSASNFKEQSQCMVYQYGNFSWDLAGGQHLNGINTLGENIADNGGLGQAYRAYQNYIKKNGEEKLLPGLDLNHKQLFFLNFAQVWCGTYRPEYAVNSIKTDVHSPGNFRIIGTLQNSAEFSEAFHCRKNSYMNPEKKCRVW
In data set [7] the target is human ACE2 (Homo sapiens, UniProt Q9BYF1). Briefly: Peptidase selectivity: ACE2, fluorogenic substrate. Particulars: eight-point concentration–response up to 300 μM; substrate 10 μM. The class given is biochemical. A digest of the protocol:
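Recombinant human ACE2 was tested in artificial CSF at 37 °C with a 10 min preincubation of enzyme and test compound (from 30–50 mM DMSO stocks). Mca-Ala-Pro-Lys(Dnp) (10 µM) started the reaction, and fluorescence (320 nm excitation, 405 nm emission) was followed continuously for 20 min; n = 4.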

Data set [8] deals with human angiotensin-converting enzyme (Homo sapiens, UniProt P12821). Briefly: Peptidase selectivity: ACE, fluorogenic substrate. The format is biochemical. The settings on record: eight-point concentration–response up to 300 μM; substrate 10 μM. A digest of the protocol: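 Continuous fluorogenic assay with recombinant human ACE in artificial CSF at 37 °C. Test compound (from 30–50 mM DMSO stocks) was preincubated with enzyme for 10 min. The reaction was started with Mca-[…]Dnp)-OH (10 µM), and fluorescence (ex 320/em 405 nm) was read continuously for 20 min; n = 4.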
Chain of human angiotensin-converting enzyme (P12821 30-1306): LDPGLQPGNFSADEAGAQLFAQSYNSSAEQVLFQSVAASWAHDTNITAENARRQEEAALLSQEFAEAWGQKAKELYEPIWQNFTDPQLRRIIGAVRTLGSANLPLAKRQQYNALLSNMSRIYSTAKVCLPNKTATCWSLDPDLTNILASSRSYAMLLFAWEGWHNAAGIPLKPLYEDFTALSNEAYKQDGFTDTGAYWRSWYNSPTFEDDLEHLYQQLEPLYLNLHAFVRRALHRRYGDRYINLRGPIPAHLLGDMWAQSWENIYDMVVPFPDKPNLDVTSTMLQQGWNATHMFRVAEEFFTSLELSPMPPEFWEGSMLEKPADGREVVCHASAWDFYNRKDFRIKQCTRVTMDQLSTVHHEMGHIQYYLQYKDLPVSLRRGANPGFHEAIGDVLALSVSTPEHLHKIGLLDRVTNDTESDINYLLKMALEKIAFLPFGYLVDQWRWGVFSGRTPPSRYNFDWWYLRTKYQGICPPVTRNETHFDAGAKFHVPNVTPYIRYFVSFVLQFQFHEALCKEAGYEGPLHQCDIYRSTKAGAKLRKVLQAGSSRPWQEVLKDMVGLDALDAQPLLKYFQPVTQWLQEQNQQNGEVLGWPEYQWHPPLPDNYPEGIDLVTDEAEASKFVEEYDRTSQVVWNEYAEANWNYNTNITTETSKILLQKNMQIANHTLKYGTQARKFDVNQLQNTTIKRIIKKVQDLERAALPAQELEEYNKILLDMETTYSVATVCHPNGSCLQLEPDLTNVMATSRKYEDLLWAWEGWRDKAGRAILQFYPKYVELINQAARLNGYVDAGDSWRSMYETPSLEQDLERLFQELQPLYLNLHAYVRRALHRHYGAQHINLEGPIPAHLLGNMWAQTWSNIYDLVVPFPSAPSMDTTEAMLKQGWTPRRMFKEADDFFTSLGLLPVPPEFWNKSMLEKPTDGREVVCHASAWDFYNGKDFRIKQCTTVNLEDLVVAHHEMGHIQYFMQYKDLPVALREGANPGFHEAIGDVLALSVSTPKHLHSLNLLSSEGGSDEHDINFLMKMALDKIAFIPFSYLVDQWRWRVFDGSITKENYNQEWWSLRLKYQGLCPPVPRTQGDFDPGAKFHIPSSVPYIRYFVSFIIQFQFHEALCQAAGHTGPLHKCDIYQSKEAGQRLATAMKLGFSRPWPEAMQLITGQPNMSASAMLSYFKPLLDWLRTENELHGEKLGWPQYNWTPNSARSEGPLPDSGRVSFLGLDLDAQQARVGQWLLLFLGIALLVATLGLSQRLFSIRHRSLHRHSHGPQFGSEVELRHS

For data set [9], the target named is Rat recombinant neurolysin (Rattus norvegicus, UniProt P42676). Briefly: Hydrolysis of endogenous substrates BK and NT by Nln, LC-MS/MS. The class given is biochemical. Particulars: compound 10 or 30 μM, Nln 0.5 nM. The method, boiled down:
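In-house recombinant rat Nln (0.5 nM) was preincubated 10 min at 37 °C with test compound (10 or 30 µM), then given bradykinin (20 µM) for a further 10 min at 37 °C. BK-(1–5) was quantified by LC–MS/MS (water/acetonitrile with 0.1% formic acid gradient, column 40 °C) as a peak-area ratio to internal standard; n = 3.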

Chain of recombinant rat Nln (P42676 38-704): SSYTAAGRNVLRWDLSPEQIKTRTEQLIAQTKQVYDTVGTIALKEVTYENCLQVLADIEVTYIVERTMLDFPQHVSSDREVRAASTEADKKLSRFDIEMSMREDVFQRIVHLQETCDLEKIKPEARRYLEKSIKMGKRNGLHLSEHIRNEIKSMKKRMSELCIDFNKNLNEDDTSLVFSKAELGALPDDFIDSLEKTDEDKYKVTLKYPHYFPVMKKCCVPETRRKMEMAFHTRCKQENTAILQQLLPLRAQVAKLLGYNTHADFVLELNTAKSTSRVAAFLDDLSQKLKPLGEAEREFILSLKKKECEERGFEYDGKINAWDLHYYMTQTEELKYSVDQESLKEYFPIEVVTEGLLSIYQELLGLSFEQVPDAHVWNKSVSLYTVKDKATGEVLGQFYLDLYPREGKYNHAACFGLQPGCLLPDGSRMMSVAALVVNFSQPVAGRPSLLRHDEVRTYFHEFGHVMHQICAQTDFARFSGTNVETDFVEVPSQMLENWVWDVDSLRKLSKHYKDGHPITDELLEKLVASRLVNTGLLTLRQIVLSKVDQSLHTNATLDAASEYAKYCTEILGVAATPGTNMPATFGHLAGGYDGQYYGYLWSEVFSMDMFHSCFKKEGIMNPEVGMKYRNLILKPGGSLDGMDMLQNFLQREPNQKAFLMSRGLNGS
Chain of Rat recombinant neurolysin (P42676 38-704): as above
Chain of human ACE2 (Q9BYF1 18-805): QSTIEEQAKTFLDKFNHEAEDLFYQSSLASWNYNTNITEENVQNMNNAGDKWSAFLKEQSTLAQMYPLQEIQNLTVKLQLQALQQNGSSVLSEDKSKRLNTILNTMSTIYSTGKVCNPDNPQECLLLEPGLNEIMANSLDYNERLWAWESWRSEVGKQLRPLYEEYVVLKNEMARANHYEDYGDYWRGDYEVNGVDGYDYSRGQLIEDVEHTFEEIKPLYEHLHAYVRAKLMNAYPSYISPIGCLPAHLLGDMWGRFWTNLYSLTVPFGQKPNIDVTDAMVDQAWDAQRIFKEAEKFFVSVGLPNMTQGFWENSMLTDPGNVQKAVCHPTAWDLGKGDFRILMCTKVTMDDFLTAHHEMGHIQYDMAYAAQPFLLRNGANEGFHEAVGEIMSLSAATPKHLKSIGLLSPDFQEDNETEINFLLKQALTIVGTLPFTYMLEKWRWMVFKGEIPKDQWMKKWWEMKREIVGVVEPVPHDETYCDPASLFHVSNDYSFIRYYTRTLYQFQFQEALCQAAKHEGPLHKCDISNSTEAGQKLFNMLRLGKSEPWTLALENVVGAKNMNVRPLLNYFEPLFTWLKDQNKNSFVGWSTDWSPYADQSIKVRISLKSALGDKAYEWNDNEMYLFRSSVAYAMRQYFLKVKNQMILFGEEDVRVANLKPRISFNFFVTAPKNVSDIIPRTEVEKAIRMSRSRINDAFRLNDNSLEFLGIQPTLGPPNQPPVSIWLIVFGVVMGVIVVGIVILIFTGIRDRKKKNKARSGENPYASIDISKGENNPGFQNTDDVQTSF

Turning to `N[C@@H](Cc1c[nH]cn1)C(=O)Nc1cccc2cccnc12` [Compound 11a, (S)-2-Amino-3-(1H-imidazol-4-yl)-N-(quinolin-8-yl)propanamide], the “Amax, maximum % activation achieved (95% CI)” value in [1] (100% = normal enzyme turnover, mean of n = 4, 95% CI in parentheses) is reported as 281.2 (266.7 to 297.1) %. Besides, in data set [1] (A50 ratio), the “increase in potency over the least active hit” value was above 30 fold and the “increase in potency over the most active hit” value is given as above 10 fold. Also, the “mean Amax of the two enantiomers” value in data set [1] (mean over L and D enantiomer) was determined as 285%. The molecule also returned a free fraction (fraction unbound) at 4 h, 500 ng/mL in data set [2] of 0.062 ± 0.011. Also, the Papp A→B at 120 min, 10 μg/mL in data set [3] is 19 ×10⁻⁶ cm/s. The “increase in BBB permeability / brain penetration over hit compounds 1 and 4” value in data set [4] was 4–5 fold. For the same molecule, in [5], the “effect on catalytic activity of TOP” value is “No appreciable inhibition”. Moreover, in data set [6], the “effect on catalytic activity of NEP” value was “None of the three compounds showed appreciable inhibition”. In addition, in data set [7], the “effect on catalytic activity of ACE2” value is recorded as “inhibition of ACE2 at high concentrations”. In data set [8], the “effect on catalytic activity of ACE” value is listed as “inhibition of ACE at high concentration”. Besides, in [9] (BK 20 μM), the “hydrolysis of BK by Nln, formation of BK-(1–5)” value is listed as “enhanced hydrolysis of BK”. In data set [9] (NT 20 μM), the “hydrolysis of NT by Nln, formation of NT-(1–10)” value is reported as “hydrolysis of NT by Nln was also enhanced”.

Usually fraction unbound stands for free concentration divided by total concentration. As usually defined, the Papp A→B is the apparent permeability from the apical to the basolateral side of a cell layer. Lower therefore signals slow passage.
